Screening data from PubChem.
An excerpt weighted towards active compounds, which were near 3.8% of everything screened.
Kir21 inh: inhibitors of mouse Kir2.1 inward-rectifier potassium channel; Inward rectifier potassium channel 2 (Mus musculus), P35561; HEK293-Kir2.1, FluxOR thallium flux fluorescence; hits give low values; B-score at 10 µM; actives 0.85% (n = 310,000); AID 1672, 2009;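 active means fluorescence ratio B-score at or below minus 3 SD of library scores, with starting-brightness B-score within 2 SD, cut at about -4.2 in these data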;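 further: channel flux triggered by added potassium and thallium sulfate stimulus; B-score of peak minus minimum fluorescence over baseline after thallium stimulus; more negative B-score means stronger Kir2.1 block with less thallium influx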
KCNK9 inh: KCNK9 potassium channel inhibitors, primary screen, HEK293 cells, thallium flux. actives 1.2% (n = 310,000). B-score at 10 µM. AID 488922, 2010. FluxOR thallium flux fluorescence; hits give low values. Potassium channel subfamily K member 9 (Homo sapiens), Q9NPC2;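 active means ratio B-score over 3 SD below the library mean, with starting fluorescence within 5 SD of its mean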;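 further: negative B-score means less thallium flux so channel inhibition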
hERG protect: hERG rescue from dofetilide block, primary screen, cell-based, CHO-hERG, FluxOR thallium flux, dofetilide IC70. Voltage-gated inwardly rectifying potassium channel KCNH2 (Homo sapiens), Q12809. dofetilide IC70 present. activation (rescue from dofetilide block), less the hit threshold, % at 10 µM. actives 0.51% (n = 310,000). AID 1511, 2009;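 active means activation above the mean of controls blocked by dofetilide plus 5 SD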;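 further: thallium influx through hERG after potassium depolarization seen as dye fluorescence rise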
Target sequence (Q12809 whole entry, looked up): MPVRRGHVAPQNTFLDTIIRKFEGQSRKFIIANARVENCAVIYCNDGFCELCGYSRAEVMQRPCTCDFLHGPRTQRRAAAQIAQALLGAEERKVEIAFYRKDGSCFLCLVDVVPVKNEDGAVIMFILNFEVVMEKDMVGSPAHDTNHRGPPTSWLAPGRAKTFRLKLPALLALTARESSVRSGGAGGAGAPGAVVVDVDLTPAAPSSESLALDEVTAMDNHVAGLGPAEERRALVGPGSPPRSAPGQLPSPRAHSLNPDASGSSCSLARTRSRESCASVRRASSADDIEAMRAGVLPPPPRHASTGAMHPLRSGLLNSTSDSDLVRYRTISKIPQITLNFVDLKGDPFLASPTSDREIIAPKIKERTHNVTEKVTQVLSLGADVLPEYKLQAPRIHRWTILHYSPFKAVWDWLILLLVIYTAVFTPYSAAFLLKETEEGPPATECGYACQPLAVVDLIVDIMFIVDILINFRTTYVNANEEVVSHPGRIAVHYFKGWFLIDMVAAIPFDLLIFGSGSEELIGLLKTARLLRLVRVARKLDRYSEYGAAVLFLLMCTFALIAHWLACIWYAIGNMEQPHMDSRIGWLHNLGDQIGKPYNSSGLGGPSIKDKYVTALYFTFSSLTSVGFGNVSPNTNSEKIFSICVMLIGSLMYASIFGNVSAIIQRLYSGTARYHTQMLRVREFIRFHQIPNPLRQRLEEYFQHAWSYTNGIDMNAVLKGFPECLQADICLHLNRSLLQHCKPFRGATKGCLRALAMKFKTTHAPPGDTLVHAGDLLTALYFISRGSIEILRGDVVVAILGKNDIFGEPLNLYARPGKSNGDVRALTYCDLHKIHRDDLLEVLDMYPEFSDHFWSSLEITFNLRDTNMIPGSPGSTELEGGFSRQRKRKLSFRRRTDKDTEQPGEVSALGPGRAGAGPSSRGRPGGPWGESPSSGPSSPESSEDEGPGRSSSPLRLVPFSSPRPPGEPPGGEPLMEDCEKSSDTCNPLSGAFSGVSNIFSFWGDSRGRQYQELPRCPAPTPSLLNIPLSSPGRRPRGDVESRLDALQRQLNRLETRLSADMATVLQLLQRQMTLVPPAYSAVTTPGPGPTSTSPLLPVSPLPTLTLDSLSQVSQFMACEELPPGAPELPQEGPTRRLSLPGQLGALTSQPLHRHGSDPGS
KCNQ1 block: inhibitors of human KCNQ1 channel, primary screen, cell-based, thallium flux, high-throughput; Potassium voltage-gated channel subfamily KQT member 1 (Homo sapiens), P51787; CHO-K1 KCNQ1, FluxOR thallium flux fluorescence; hits give high values; B-score at 10 µM; actives 1.3% (n = 310,000); AID 2642, 2010;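 active means compounds whose thallium flux B-score, printed positive for inhibition, exceeds three library SD while starting fluorescence stays within three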;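 further: channel opened by potassium depolarization with thallium stimulus after 20 min compound exposure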
KCNK3 block: human KCNK3 channel inhibitors, primary screen, CHO cells, FluxOR thallium flux, B-score; Potassium channel subfamily K member 3 (Homo sapiens), O14649; FluxOR fluorescence; hits give low values; B-score at 10 µM; actives 0.84% (n = 340,000); AID 602410, 2012;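 active means B-score under library mean minus 4 SD, starting fluorescence ratio at most library mean plus 5 SD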;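 further: more negative B-score means stronger inhibition of thallium flux through KCNK3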
KCNQ1 act: potentiators or activators of KCNQ1 channel, primary screen, cell-based, thallium flux, high-throughput. Potassium voltage-gated channel subfamily KQT member 1 (Homo sapiens), P51787. CHO-K1 KCNQ1, thallium flux FluxOR fluorescence; hits give high values. B-score at 10 µM. actives 0.35% (n = 310,000). AID 2648, 2010;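 active means fluorescence ratio B-score, a plate-corrected score, at least three library SD, with initial intensity B-score within 5 SD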
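Test system: CHO-K1 cells stably expressing KCNQ1 / Medium: assay buffer / Also added: depolarizing K+/Tl+ stimulus, K2SO4 and Tl2SO4 each 12.5 mM in 5x stock / Incubation: 90 min dye loading and 20 min compound exposure, both at room temperature / Signal: thallium influx via FluxOR fluorescence, kinetic imaging / Evaluation: B score of baseline-normalized fluorescence ratio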
Of the large screens only hits and unclear results are named; the others gave an inactive call.

CCOc1ccc(OCc2cccc(C(=O)Nc3ccc(CN4CCCCC4)cc3)c2)cc1	KCNQ1 block 6
CCOC(=O)c1cc(NC(=O)Cc2ccc(S(=O)(=O)N3CCOCC3)s2)cc(C(=O)OCC)c1	KCNQ1 block 7
COc1ccc(-c2csc(NC(=O)CSc3nc(C)cs3)n2)cc1	none
Cc1ccc(C(OCCN(C)C)c2cccc(C(F)(F)F)c2)cc1 (centres undefined)	Kir21 inh -5.2
CCOC(=O)C1(Cc2cccc(OC)c2)CCN(C/C=C/c2ccc(OC)cc2)CC1	KCNQ1 block 7
CCc1c(-c2n[nH]c(=S)n2Cc2ccccc2)csc1C	Kir21 inh -9.3
COc1cccc(-c2nn3c(-c4ccccn4)nnc3s2)c1	none
CC(Nc1cc(N2CCNCC2)ccc1[N+](=O)[O-])c1ccccc1 (centres undefined)	Kir21 inh -7.5
CCS(=O)(=O)c1ncc(CO)n1CCc1ccccc1	none
Cc1ccc(S(=O)(=O)N[C@H](C(=O)Oc2ccc3c(C(F)(F)F)cc(=O)oc3c2)c2ccccc2)cc1	KCNQ1 block 9
Cc1ccc(NC(=O)CSc2nnc(Cc3csc(C)n3)o2)c(C)c1	none
CN(C(=O)COc1cc(=O)n(C)c2ccccc12)c1cccc(Cl)c1	none
Cc1ccccc1NCC(=O)N/N=C/c1c(C)c(C(=O)c2ccc(Cl)cc2)n2ccccc12	KCNQ1 block 7
C=CCc1ccc(OCCCNCc2ccccc2)c(OC)c1	Kir21 inh -8
O=S(=O)(c1ccc(S(=O)(=O)N(Cc2ccccc2)Cc2ccco2)cc1)N1CCCC1	none
COc1ccc(Cc2n[nH]c(=S)n2Cc2ccccc2)cc1Cl	Kir21 inh -5
Cc1coc2cc3oc(=O)c(Cc4ccccc4)c(C)c3cc12	none
c1ccc(SCCOCCN2CCc3ccccc3C2)cc1	Kir21 inh -5.4
CS(=O)(=O)N(Cc1ccc(Cl)cc1)c1ccc(C(=O)N/N=C/c2cc3ccccc3nc2Cl)cc1	KCNK9 inh -7.3
CC(C)C1C(c2ccccc2)NC(c2ccccc2)CC1(O)c1ccc(F)cc1 (centres undefined)	KCNQ1 block 7
Cc1ccc(Cl)cc1N1CCN(S(=O)(=O)c2ccc3c(c2)CC(=O)N3C)CC1	none
COc1cccc(OCC(=O)NNC(=O)C(=O)Nc2cccc(C)c2)c1	hERG protect 17, KCNQ1 act 21
Cc1cccc(CSC(=N)N)c1	none
CC(=O)Nc1ccc(NC(=O)C(C)Oc2ccc(Cl)cc2Cl)cc1 (centres undefined)	none
Cc1ccccc1NC(=O)C(=O)NNC(=O)COc1ccc2ccccc2c1	hERG protect 29, KCNQ1 act 49
Cc1ccc2nsnc2c1NC(=O)c1ccc([N+](=O)[O-])o1	none
COc1ccc(C)cc1NC(=O)C(OC(=O)CNC(=O)c1ccc(Oc2ccccc2)cc1)c1ccccc1 (centres undefined)	KCNK9 inh -7.9
CCSc1nc2cc(C(=O)OC)ccc2c(=O)n1CC	none
CCOC(=O)c1sc2nc(C)[nH]c(=S)c2c1C	KCNQ1 act 40
Cc1nc(C)n(C(C)CNS(=O)(=O)c2ccc(Cl)cc2)n1 (centres undefined)	none
Cc1cccc(NC(=O)CCNC(=O)c2ccco2)c1C	none
COc1ccc(CCN2CCCn3c2nc2c3c(=O)n(CC(N)=O)c(=O)n2C)cc1OC	none
Cc1nn(CC(=O)NC2(C)CCS(=O)(=O)C2)c(C)c1S(=O)(=O)N(C)C (centres undefined)	none (no result: Kir21 inh, KCNK9 inh, hERG protect, KCNQ1 block, KCNQ1 act)
CCCn1c(=S)[nH]c2sc3c(c2c1=O)CCCC3	hERG protect 47.6, KCNQ1 act 43
COc1cc(/C=C2/SC(=S)N(CC(=O)O)C2=O)ccc1OC(=O)c1ccco1	none
Cc1ccc(Cl)cc1N1CCN(Cc2nnnn2C2CCCCC2)CC1	KCNK3 block -11
CCCn1ncc([C@@H]2C[C@H]3CN(Cc4cccc(Cl)c4)C(=O)[C@]34CCCN24)c1C	none
O=C(NCCC1=CCCCC1)c1ccc(-n2cncn2)c([N+](=O)[O-])c1	none
Cc1ccc(S(=O)(=O)/C(C#N)=C/c2c(N3CCN(C)CC3)nc3ccccn3c2=O)cc1	none
O=C(Cn1c(CO)nc2ccccc21)Nc1ccccc1Cl	Kir21 inh -9.4
Cc1ccc(-c2cccc(C3CC=CC4C3C(=O)N(Cc3ccccc3)C4c3ccc4ccccc4c3)c2)cc1 (centres undefined)	hERG protect 8.4
Cc1ccc(-c2nc(CNC(=O)c3ccco3)cs2)cc1	none
O=C(COc1ccc(Br)cc1F)NC1CC1	none (no result: Kir21 inh, KCNK9 inh, hERG protect, KCNQ1 block, KCNQ1 act)
CCCCN(C)C(=O)CCCc1c[nH]c2ccccc12	KCNK9 inh -7.79
CC1CCN(CCCCOc2ccccc2-c2ccccc2)CC1	Kir21 inh -9.65
COc1cc(Cl)c(C)cc1NC(=O)CNC(C)c1ccccc1OC (centres undefined)	Kir21 inh -4.2
CCOc1cc(N2CCOCC2)c(OCC)cc1NC(=O)CN1C(=O)C2CC=CCC2C1=O (centres undefined)	hERG protect 7.2
Cc1oc(/N=C/c2ccc(F)cc2)c(C#N)c1C	hERG protect 7.7
C[C@@H](NC(=O)[C@@H]1Cc2ccccc2CN1C(=O)OC(C)(C)C)C(=O)NCc1ccco1	none
N#CC(C(=O)NC1CC1)c1nc2ccccc2nc1N1CCN(C/C=C/c2ccccc2)CC1 (centres undefined)	KCNQ1 block 6
COc1ccc(/C=N/NC(=O)c2nnn(-c3nonc3N)c2CN(C)c2ccccc2)cc1	none
Cc1ccc(S(=O)(=O)N2CCCCC2)cc1NC(=O)c1ccc(Cl)nc1	none (no result: Kir21 inh, KCNK9 inh, hERG protect, KCNQ1 block, KCNQ1 act)
O=C(NC(NNc1ccc([N+](=O)[O-])cc1)(C(F)(F)F)C(F)(F)F)c1ccc(F)cc1	KCNQ1 block 6
C=CCc1ccc(OCCN2CCc3ccccc3C2)c(OC)c1	Kir21 inh -10
COc1ccc(OCC(=O)Nc2cccc(OC)c2)cc1	none
CN(CCOc1ccccc1)CC(=O)Nc1cc([N+](=O)[O-])ccc1Cl	Kir21 inh -4.7
N#CC(C#N)=C(Nc1ccc(F)cc1)SCc1cccc(Br)c1	KCNQ1 block 7
COc1ccc(C(=O)CC(=O)C(=O)Nc2ccc(C)c(Cl)c2)cc1	hERG protect 16.6, KCNQ1 act 9
CCC(C)NC(=O)c1ccccc1NC(=O)/C(=C/c1ccc(OC)cc1)c1ccccc1 (centres undefined)	KCNQ1 block 7
CCOc1ccc(NC(=O)Nc2ccon2)cc1	none
